Ten compounds from ChEMBL document CHEMBL4706620, “Design, synthesis, biological activity evaluation of 3-(4-phenyl-1H-imidazol-2-yl)-1H-pyrazole derivatives as potent JAK 2/3 and aurora A/B kinases multi-targeted inhibitors” (Eur J Med Chem, 2021) can be followed below.

A value given as a limit tells only on which side of the number the result lay.

For test [1], the system named is K562. As to the kind of experiment: Antiproliferative activity against human K562 cells assessed as reduction in cell growth measured after 72 hrs by CCK8 assay. The class given is functional, cell-based. The following applies: K562, 72 h.
The target of another test is T1, Aurora kinase A (Homo sapiens, UniProt O14965).
T1 sequence (O14965 whole entry): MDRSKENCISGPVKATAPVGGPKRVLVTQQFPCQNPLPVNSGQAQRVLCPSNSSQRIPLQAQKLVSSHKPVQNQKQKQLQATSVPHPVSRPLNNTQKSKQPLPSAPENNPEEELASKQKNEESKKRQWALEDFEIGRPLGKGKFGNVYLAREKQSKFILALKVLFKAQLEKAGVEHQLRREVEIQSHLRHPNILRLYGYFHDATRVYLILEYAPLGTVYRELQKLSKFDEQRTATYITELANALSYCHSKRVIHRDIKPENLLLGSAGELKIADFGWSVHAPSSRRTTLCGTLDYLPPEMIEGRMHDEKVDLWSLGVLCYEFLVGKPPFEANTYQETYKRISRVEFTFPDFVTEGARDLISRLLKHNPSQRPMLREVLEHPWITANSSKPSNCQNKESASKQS
Description: Inhibition of Aurora A (unknown origin) incubated for 40 mins in presence of ATP by Kinase-glo luminescence assay.

The test system of test [2] is HCT-116. Description: Antiproliferative activity against human HCT116 cells assessed as reduction in cell growth measured after 72 hrs by CCK8 assay. The class given is functional, cell-based. The following applies: HCT-116, 72 h.
The target in test [3] is T2, Tyrosine-protein kinase JAK3 (Homo sapiens, UniProt P52333).
T2 sequence (P52333 whole entry): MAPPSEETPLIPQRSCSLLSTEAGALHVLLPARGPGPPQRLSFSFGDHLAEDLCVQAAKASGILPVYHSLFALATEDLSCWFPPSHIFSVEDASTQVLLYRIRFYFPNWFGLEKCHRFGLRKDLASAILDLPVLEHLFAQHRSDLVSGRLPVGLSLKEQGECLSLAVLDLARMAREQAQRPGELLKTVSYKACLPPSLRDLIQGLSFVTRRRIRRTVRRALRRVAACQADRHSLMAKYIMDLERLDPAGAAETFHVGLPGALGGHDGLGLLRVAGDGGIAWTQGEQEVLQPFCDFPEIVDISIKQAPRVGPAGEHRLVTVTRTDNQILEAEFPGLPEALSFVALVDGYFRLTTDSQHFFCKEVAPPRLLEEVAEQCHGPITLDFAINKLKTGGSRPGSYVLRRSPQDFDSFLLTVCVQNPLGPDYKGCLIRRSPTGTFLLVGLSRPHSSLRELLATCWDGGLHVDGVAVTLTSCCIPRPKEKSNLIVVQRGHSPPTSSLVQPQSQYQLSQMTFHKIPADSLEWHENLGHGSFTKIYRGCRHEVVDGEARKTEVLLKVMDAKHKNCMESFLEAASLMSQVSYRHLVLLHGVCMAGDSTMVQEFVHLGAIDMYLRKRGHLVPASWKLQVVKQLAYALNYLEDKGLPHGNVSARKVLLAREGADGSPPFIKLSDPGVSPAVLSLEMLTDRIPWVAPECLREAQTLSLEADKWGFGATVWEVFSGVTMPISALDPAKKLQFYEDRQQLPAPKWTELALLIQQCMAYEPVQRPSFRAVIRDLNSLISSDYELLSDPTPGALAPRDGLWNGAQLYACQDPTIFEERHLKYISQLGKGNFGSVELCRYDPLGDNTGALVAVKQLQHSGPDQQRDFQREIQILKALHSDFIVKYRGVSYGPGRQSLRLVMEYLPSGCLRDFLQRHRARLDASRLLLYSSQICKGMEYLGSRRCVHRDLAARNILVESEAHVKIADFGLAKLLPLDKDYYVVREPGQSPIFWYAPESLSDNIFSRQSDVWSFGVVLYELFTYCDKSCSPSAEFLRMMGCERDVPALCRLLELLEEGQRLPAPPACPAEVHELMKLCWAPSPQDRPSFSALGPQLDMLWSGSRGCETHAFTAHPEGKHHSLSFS
Description: Inhibition of JAK3 (unknown origin) incubated for 40 mins in presence of ATP by Kinase-glo luminescence assay.

The target of test [4] is Tyrosine-protein kinase JAK2 (Homo sapiens, UniProt O60674). As to the kind of experiment: Inhibition of JAK2 (unknown origin) incubated for 40 mins in presence of ATP by Kinase-glo luminescence assay.
Sequence of Tyrosine-protein kinase JAK2 (O60674 whole entry): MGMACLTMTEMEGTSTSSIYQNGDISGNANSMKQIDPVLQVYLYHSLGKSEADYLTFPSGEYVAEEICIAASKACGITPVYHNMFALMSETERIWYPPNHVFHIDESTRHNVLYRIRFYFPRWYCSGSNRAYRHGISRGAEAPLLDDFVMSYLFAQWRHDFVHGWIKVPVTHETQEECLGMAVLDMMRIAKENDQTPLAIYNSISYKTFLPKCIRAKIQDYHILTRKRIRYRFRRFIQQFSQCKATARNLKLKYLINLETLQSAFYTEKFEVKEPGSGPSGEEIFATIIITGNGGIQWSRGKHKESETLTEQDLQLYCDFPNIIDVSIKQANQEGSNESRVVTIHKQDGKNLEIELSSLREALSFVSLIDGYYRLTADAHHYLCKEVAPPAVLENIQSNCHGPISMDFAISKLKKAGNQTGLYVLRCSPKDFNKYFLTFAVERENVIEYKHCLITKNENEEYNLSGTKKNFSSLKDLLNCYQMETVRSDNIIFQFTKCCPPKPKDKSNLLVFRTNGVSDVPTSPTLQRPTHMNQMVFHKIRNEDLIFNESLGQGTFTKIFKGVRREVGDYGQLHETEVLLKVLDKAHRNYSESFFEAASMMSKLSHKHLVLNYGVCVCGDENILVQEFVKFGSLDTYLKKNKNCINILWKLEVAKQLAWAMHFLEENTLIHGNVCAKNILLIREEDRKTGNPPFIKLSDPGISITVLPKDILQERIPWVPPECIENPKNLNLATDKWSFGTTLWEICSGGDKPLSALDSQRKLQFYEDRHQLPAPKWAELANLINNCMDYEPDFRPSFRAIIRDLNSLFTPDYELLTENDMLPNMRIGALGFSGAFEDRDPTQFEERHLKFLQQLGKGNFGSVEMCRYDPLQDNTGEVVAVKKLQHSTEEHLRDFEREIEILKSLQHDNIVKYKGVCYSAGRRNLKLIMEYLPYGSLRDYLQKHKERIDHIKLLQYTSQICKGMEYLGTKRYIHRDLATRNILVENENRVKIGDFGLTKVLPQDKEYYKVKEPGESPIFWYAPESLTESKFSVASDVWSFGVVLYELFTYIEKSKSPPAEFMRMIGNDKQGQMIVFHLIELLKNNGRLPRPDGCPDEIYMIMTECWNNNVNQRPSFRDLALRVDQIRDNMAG
A further test has as its target Aurora kinase B (Homo sapiens, UniProt Q96GD4). Description: Inhibition of Aurora B (unknown origin) incubated for 40 mins in presence of ATP by Kinase-glo luminescence assay. The gist of the method: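 Kinase reaction at 30 °C for 40 min in 40 mM Tris pH 7.4, 10 mM MgCl2, 0.1 mg/ml BSA, 1 mM DTT, 10 µM ATP, kinase plus substrate; compounds added from 10% DMSO dilutions (1% DMSO final). Remaining ATP measured by Kinase-Glo Plus luminescence; IC50 from nonlinear regression, normalized dose-response fit.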

Test [5] relates to HCT-116. Description: Cell cycle arrest in human HCT116 cells assessed as accumulation of diploid cells at S phase at 10 uM incubated for 48 hrs by propidium iodide staining based flow cytometric analysis (reference value: 11.92 %). The class given is functional.
For test [6], the system named is K562. Description: Cell cycle arrest in human K562 cells assessed as accumulation of diploid cells at G2 phase at 10 uM incubated for 48 hrs by propidium iodide staining based flow cytometric analysis (reference value: 7.73 %). The class given is functional.
For test [7], the system named is HCT-116. Description: Cell cycle arrest in human HCT116 cells assessed as accumulation of diploid cells at G1 phase at 10 uM incubated for 48 hrs by propidium iodide staining based flow cytometric analysis (reference value: 77.62 %). The class given is functional.
In test [8] the test system is K562. As to the kind of experiment: Cell cycle arrest in human K562 cells assessed as accumulation of diploid cells at S phase at 10 uM incubated for 48 hrs by propidium iodide staining based flow cytometric analysis (reference value: 35.94 %). The class given is functional.
The test system of test [9] is HCT-116. Description: Cell cycle arrest in human HCT116 cells assessed as accumulation at […] phase at 10 uM incubated for 48 hrs by propidium iodide staining based flow cytometric analysis (reference value: 2.01 %). The class given is functional.
In test [10] the test system is HCT-116. Description: Cell cycle arrest in human HCT116 cells assessed as accumulation of diploid cells at G2 phase at 10 uM incubated for 48 hrs by propidium iodide staining based flow cytometric analysis (reference value: 10.46 %). The class given is functional.
The species named for test [11] is Homo sapiens. As to the kind of experiment: Selectivity for JAK3 (unknown origin) over Aurora A (unknown origin).
For test [12], the species on record is Homo sapiens. As to the kind of experiment: Selectivity for JAK3 (unknown origin) over Aurora B (unknown origin).
The species named for test [13] is Homo sapiens. Description: Selectivity for JAK2 (unknown origin) over Aurora A (unknown origin).
For test [14], the species on record is Homo sapiens. Description: Selectivity for JAK2 (unknown origin) over Aurora B (unknown origin).

Sequence of Aurora kinase B (Q96GD4 whole entry): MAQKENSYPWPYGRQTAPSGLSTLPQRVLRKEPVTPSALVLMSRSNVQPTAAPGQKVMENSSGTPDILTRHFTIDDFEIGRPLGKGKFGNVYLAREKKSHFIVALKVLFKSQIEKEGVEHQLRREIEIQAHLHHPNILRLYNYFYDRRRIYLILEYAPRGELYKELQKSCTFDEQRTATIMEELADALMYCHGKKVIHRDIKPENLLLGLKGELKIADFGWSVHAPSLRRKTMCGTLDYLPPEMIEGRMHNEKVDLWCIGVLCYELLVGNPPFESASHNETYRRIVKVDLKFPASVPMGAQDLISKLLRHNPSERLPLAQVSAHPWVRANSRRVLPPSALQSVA

Consider `O=C(Nc1c[nH]nc1-c1nc(-c2ccc(CN3CCOCC3)cc2)c[nH]1)c1ccc(Cl)cc1`, for which the IC50 with K562 [1] is 2630 nM; on Aurora kinase A, 2510 nM; with HCT-116 [2], greater than 10000 nM; in test [3] it was 64 nM.

For the compound `O=C(Nc1c[nH]nc1-c1nc(-c2ccc(CN3CCCCC3)cc2)c[nH]1)c1ccc(Cl)cc1`, the IC50 in the test with K562 [1] was greater than 10000 nM; on Aurora kinase A it was 2060 nM; with HCT-116 [2], 1590 nM.

For the compound `O=C(Nc1c[nH]nc1-c1nc(-c2ccc(CN3CCOCC3)cc2)c[nH]1)c1ccc([N+](=O)[O-])cc1`, the IC50 came out at 4340 nM in the test with K562 [1]; 1180 nM in test [4]; 466 nM on Aurora kinase A; 5210 nM with HCT-116 [2]; 650 nM at Aurora kinase B.

`O=C(Nc1c[nH]nc1-c1nc(-c2ccc(CN3CCOCC3)cc2)c[nH]1)c1ccccc1`: the IC50 in the test with K562 [1] and with HCT-116 [2] was greater than 10000 nM throughout.

`O=C(Nc1c[nH]nc1-c1nc2ccc(CN3CCOCC3)cc2[nH]1)NC1CC1` [AT-9283]: the Activity amounted to 8.24% with HCT-116 [5]; 14.99% in the test with K562 [6]; 66.56% in the test on HCT-116 [7]; 32.31% in the test with K562 [8]; 1.98% in the test with HCT-116 [9]; 25.19% in the test with HCT-116 [10]. Besides, the IC50 at Aurora kinase B came to 62 nM.

For `Cc1nc(Cl)cc(Nc2c[nH]nc2-c2nc(-c3ccc(CN4CCOCC4)cc3)c[nH]2)n1`, the IC50 in the test on K562 [1] was 10000 nM; in test [4], 8 nM; on Aurora kinase A, 145 nM; in the test on HCT-116 [2], greater than 10000 nM; in test [3], 23 nM.

In the case of `COc1ccc(C(=O)Nc2c[nH]nc2-c2nc(-c3ccc(CN4CCCCC4)cc3)c[nH]2)cc1`, the IC50 with K562 [1] is greater than 10000 nM; at Aurora kinase A it was 1520 nM; with HCT-116 [2], greater than 10000 nM.

Regarding `O=C(Nc1c[nH]nc1-c1nc(-c2ccc(CN3CCCCC3)cc2)c[nH]1)c1cccc(Cl)c1`, the IC50 in the test on K562 [1] is 2500 nM; in [4], 16 nM; at Aurora kinase A it was 1130 nM; in the test on HCT-116 [2], greater than 10000 nM; in test [3], 13 nM. In addition, the Selectivity ratio in the test filed under Homo sapiens [11], in the test listed under Homo sapiens [12], in the test listed under Homo sapiens [13] and in the test filed under Homo sapiens [14] was 20 each time.

As for `COc1ccc(C(=O)Nc2c[nH]nc2-c2nc(-c3ccc(CN4CCOCC4)cc3)c[nH]2)cc1`, the IC50 in the test on K562 [1] is 5650 nM; in test [4], 14 nM; on Aurora kinase A, 359 nM; with HCT-116 [2], greater than 10000 nM; in [3], 24 nM; on Aurora kinase B it was greater than 1000 nM. Further, the Selectivity ratio in the test filed under Homo sapiens [11], in the test filed under Homo sapiens [12], in the test listed under Homo sapiens [13] and in the test listed under Homo sapiens [14] was 20 in each case.

As to `CSc1nc(Cl)c(C)c(Nc2c[nH]nc2-c2ncc(-c3ccc(OCCCN4CCOCC4)cc3)[nH]2)n1`, the IC50 in the test with K562 [1] came to 9880 nM; in the test on HCT-116 [2], 16100 nM.
